Experimental findings from ChEMBL document CHEMBL4033716, “The impact of the halogen bonding on D2 and 5-HT1A/5-HT7 receptor activity of azinesulfonamides of 4-[(2-ethyl)piperidinyl-1-yl]phenylpiperazines with antipsychotic and antidepressant properties” (Bioorg Med Chem, 2017) are described below.

Assay [1] relates to Mus musculus. Nature of the assay: Antipsychotic activity in CD-1 mouse assessed as inhibition of MK-801-induced hyperlocomotor activity at 30 mg/kg, ip pretreated with MK-801 for 15 mins followed by compound administration for 60 mins. It is filed as functional, organism-based. The method in brief:
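Male CD-1 mice, tested in the light phase, observer blind. Test compounds i.p. 60 min and MK-801 i.p. 15 min before testing, in distilled water at 10 ml/kg; vehicle controls. After 30 min cage habituation, ambulation recorded by activity monitor for 1 h in 5-min bins. 8–10 animals/group; mean ± SEM, one-way ANOVA with Bonferroni test.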

In assay [2] the target is T1, 5-hydroxytryptamine receptor 7 (Homo sapiens, UniProt P34969). Nature of the assay: Antagonist activity at human 5-HT7 receptor expressed in CHOK1 cells assessed as inhibition of serotonin-induced cAMP production at 1 uM after 30 mins by HTRF assay. In kind it is functional, cell-based. The method in brief: (§1)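 Cellular cAMP functional antagonist assay run by a contract lab. Human 5-HT7 receptor was stably expressed in CHO cells, and human 5-HT1A in HEK293 cells. Read-out was % inhibition of the control agonist response.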
T1 sequence (P34969 whole entry): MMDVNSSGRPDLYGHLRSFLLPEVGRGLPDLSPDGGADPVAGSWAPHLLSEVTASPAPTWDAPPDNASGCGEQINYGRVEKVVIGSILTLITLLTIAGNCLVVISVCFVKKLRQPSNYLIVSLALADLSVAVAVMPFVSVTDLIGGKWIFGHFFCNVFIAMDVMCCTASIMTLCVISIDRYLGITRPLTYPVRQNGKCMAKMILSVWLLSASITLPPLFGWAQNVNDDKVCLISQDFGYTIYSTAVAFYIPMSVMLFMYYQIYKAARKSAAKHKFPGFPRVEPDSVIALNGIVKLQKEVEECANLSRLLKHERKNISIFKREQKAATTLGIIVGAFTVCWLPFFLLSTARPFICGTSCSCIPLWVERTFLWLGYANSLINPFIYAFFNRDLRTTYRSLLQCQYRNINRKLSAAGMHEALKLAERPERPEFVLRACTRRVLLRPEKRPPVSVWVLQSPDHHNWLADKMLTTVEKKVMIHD

Assay [3] has as its target T2, D(2) dopamine receptor (Homo sapiens, UniProt P14416). Nature of the assay: Displacement of [3H]-Raclopride from human dopamine D2L receptor expressed in HEK293 cell membranes after 1 hr by microbeta liquid scintillation counting analysis. The method in brief:
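HEK293 membranes expressing human D2L. Incubated 1 h at 37°C, rapid filtration. 1 µM (+)butaclamol defined nonspecific binding. Triplicates at 7–8 concentrations, 10⁻¹¹–10⁻⁴ M. Ki via Cheng-Prusoff, ≥3 experiments.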
In general terms: Loss of bound radioactivity is the signal in a displacement assay; it reports binding, not function.

Assay [4] has as its target 5-hydroxytryptamine receptor 6 (Homo sapiens, UniProt P50406). Nature of the assay: Displacement of [3H]-LSD from human 5-HT6 receptor expressed in HEK293 cell membranes after 1 hr by microbeta liquid scintillation counting analysis. In outline:
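Human 5-HT6 stably expressed in HEK293; cell membranes washed by two 35 000 g spins. Buffer 50 mM Tris-HCl, 0.5 mM EDTA, 4 mM MgCl₂. Incubated 1 h at 37°C, filtered. Nonspecific binding with 10 µM methiothepine. 7–8 concentrations (10⁻¹¹–10⁻⁴ M) in triplicate. Ki by Cheng-Prusoff, ≥3 experiments.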

The test system of assay [5] is Mus musculus. Briefly: Antidepressant-like activity in Swiss albino mouse assessed as decrease in immobility time at 1.25 mg/kg, ip measured last 4 mins of 6 mins test by forced swim test relative to control. In kind it is functional. Also on record: scale not given: the % may be the effect or the level left. The method in brief:
(§2)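 Male Swiss albino mice (22–26 g), used once, observer blind. Drugs dissolved in distilled water, given i.p. at 10 ml/kg: test compounds 60 min, citalopram 30 min before testing; controls got vehicle. Mice placed 6 min in a cylinder with 10 cm water at 23–25°C; immobility scored over the last 4 min. 7–12 mice/group; one-way ANOVA then Bonferroni.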

The target of assay [6] is 5-hydroxytryptamine receptor 2A (Homo sapiens, UniProt P28223). Nature of the assay: Displacement of [3H]-Ketanserin from human 5-HT2A receptor expressed in HEK293 cell membranes after 1 hr by microbeta liquid scintillation counting analysis. In outline: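 Competition binding on membranes from HEK293 cells stably expressing human 5-HT2A, prepared by homogenization and two 35 000 g centrifugations. Incubated 1 h at 37°C, then filtered and counted. Triplicate points at 7–8 concentrations, 10⁻¹¹–10⁻⁴ M. Ki from Cheng-Prusoff, ≥3 separate experiments.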
Chain of 5-hydroxytryptamine receptor 2A (P28223 whole entry): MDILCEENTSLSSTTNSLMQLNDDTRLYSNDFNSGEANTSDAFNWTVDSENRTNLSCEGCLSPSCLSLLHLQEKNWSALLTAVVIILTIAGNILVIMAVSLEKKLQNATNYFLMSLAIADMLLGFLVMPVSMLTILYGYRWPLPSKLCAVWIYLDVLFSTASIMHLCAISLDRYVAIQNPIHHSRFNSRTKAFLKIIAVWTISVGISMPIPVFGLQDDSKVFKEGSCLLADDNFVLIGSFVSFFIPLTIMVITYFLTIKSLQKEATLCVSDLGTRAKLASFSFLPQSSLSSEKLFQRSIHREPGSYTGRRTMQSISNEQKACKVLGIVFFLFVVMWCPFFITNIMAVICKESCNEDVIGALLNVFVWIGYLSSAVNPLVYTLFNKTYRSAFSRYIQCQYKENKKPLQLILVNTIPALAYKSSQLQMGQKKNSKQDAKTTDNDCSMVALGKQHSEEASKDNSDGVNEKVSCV

Assay [7] has as its system Mus musculus. Briefly: Antidepressant-like activity in Swiss albino mouse assessed as decrease in immobility time at 2.5 mg/kg, ip measured last 4 mins of 6 mins test by forced swim test relative to control. In kind it is functional. Further details: scale not given: the % may be the effect or the level left. In outline: as §2
Assay [8] deals with T3, 5-hydroxytryptamine receptor 1A (Homo sapiens) (UniProt P08908).
T3 sequence (whole entry): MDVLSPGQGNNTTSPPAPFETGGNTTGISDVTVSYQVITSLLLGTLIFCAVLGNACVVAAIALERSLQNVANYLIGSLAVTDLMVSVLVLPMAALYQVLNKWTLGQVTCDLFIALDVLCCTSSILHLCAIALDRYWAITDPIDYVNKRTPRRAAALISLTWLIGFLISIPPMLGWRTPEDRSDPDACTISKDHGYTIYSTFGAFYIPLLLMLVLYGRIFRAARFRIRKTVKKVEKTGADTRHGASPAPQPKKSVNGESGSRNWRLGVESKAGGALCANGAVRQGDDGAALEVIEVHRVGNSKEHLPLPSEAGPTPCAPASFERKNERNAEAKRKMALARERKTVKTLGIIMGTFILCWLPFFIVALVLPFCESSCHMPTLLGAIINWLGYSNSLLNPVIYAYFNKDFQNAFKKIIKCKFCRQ
Briefly: Antagonist activity at human 5-HT1A receptor expressed in HEK293 cells assessed as inhibition of 8-OH-DPAT-induced cAMP production at 1 uM by fluorescence assay. In kind it is functional, cell-based. The method in brief:
as §1
(cAMP levels reflect the balance of adenylyl cyclase and phosphodiesterase activity.)

In assay [9] the target is T2, D(2) dopamine receptor. Nature of the assay: Antagonist activity at human dopamine D2 receptor expressed in HEK293 cells at 1 uM assessed as inhibition of dopamine-induced cAMP production. It is filed as functional, cell-based. In outline:
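Cellular cAMP antagonist assay run by a contract lab on HEK293 cells stably expressing human D2 receptor. Compound tested at 10⁻⁶ M. Result given as % inhibition of the control agonist response to dopamine 30 nM.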

In assay [10] the target is T1, 5-hydroxytryptamine receptor 7. Briefly: Displacement of [3H]-5-CT from human 5-HT7 receptor expressed in HEK293 cell membranes after 1 hr by microbeta liquid scintillation counting analysis. The method in brief: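 Membranes from HEK293 pellets stably expressing human 5-HT7b, homogenized and centrifuged twice at 35 000 g (4°C) with 15 min 37°C incubation between. Buffer 50 mM Tris-HCl, 4 mM MgCl₂, 10 μM pargyline, 0.1% ascorbate. Incubated 1 h at 37°C, then filtered. Nonspecific binding defined with 10 µM 5-HT. Triplicates at 7–8 concentrations (10⁻¹¹–10⁻⁴ M). Ki by Cheng-Prusoff, ≥3 experiments.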

Assay [11] addresses T4, 5-hydroxytryptamine receptor 1A (Homo sapiens, UniProt P08908).
T4 sequence (P08908 whole entry): T3 sequence (whole entry)
Nature of the assay: Displacement of [3H]-8-OH-DPAT from human 5-HT1A receptor expressed in HEK293 cell membranes after 1 hr by microbeta liquid scintillation counting analysis. The method in brief: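 HEK293 membranes with stably expressed human 5-HT1A, washed by two 35 000 g spins. Buffer 50 mM Tris-HCl, 0.1 mM EDTA, 4 mM MgCl₂, 10 μM pargyline, 0.1% ascorbate. Incubated 1 h at room temperature, then rapid filtration. 10 µM 5-HT defined nonspecific binding. Tested in triplicate over 10⁻¹¹–10⁻⁴ M (7–8 concentrations). Ki via Cheng-Prusoff, mean of ≥3 experiments.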

SMILES strings stand for the structures. The source made the active and inactive calls. The calls are words filed in the database; no cut-off is given here.

T2 sequence (P14416 whole entry): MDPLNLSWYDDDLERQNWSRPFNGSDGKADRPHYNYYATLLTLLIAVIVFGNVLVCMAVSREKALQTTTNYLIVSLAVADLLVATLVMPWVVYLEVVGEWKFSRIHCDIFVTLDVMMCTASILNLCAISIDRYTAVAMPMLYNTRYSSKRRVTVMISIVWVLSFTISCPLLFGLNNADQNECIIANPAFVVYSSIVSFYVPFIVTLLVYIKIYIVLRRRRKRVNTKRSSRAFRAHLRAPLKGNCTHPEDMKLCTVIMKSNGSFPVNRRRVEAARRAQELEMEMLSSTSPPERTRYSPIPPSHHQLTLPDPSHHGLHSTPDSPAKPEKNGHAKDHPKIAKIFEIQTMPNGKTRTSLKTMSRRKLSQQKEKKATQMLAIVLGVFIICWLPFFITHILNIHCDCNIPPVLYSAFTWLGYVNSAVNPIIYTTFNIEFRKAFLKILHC
Chain of 5-hydroxytryptamine receptor 6 (P50406 whole entry): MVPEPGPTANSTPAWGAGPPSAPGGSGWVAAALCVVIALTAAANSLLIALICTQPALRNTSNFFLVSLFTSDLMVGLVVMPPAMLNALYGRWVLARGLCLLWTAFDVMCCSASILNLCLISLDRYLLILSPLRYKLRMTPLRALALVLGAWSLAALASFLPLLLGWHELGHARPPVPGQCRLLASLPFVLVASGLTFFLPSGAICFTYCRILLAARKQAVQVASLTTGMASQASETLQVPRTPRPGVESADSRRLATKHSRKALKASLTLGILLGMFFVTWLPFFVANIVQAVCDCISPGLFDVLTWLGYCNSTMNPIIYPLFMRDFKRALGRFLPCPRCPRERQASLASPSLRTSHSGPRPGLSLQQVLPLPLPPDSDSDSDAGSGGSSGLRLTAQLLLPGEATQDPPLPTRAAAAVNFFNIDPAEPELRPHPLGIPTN

As to `O=S(=O)(c1cncc2ccccc12)N1CCC(CCN2CCN(c3cccc(Cl)c3)CC2)CC1`, the inhibition result with Mus musculus [1] is “Active”. Also, the inhibition amounted to 73% in assay [2], 69% in assay [8] and 85% at D(2) dopamine receptor [9]. Besides, the Ki at D(2) dopamine receptor [3] was 37 nM; in assay [4], 1190 nM; in assay [6], 157 nM; in assay [10], 18 nM; in assay [11] it was 32 nM. The Activity in the assay on Mus musculus [5] is on record as 36%; in the assay on Mus musculus [7], 32%.

The inhibition is the share of the control response that was lost under treatment. Broadly, the Ki is the equilibrium dissociation constant of an inhibitor or competing ligand from its target.
